Experimental findings from the array DNA melting data of Ke et al. (doi:10.1101/2024.01.08.574731) are described below.

Series [1] can be described thus: folding enthalpy; higher = less favourable; fluorescence melt of hairpins on a sequencing array, two-state fit. The following applies: sodium 0.088 M. The procedure, abridged: (§1)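 Cy3 fluorescence of library hairpins on a sequenced MiSeq flow cell, with annealed Cy3 and quencher oligos, was imaged in 50 mM Na-HEPES pH 8.0, 25 mM NaCl in 2.5 °C steps up to 60 °C. Signals were normalised to pre-quench Cy3 and to control variants. Melting temperature and folding enthalpy came from bootstrapped two-state fits, inverse-variance combined over four replicates. Fitted temperatures were raised by 9.35 °C to match UV melts.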

Series [2] in a line: melting temperature; fluorescence melt of hairpins on a sequencing array, two-state fit, raised by 9.35 °C to match UV melts. The following applies: sodium 0.088 M. An outline of the steps:
as §1

Turning to GATATACGAAAGTAAATC (((.(((....))).))), in series [1], the folding enthalpy is -14.6 kcal/mol. The Tm in series [2] is 33 °C.
As for GATATAGCGAAAGCTATC (((..(((....)))))), the folding enthalpy in series [1] is -10.1 kcal/mol. Besides, the Tm in series [2] was determined as 33.9 °C.
Regarding GATATAGGAAACTGTATC ((((.((....)).)))), the folding enthalpy in series [1] was -21.4 kcal/mol. Besides, the Tm in series [2] stood at 34.6 °C.
Regarding GATATCCGAAAGGAGATC (((.(((....))).))), the folding enthalpy in series [1] was -33.1 kcal/mol. Further, in series [2], the Tm was determined as 49.9 °C.
Turning to GATATCGCGAAAGCGATC (((..(((....)))))), the folding enthalpy in series [1] is -7.08 kcal/mol. In addition, in series [2], the Tm came out at 35.2 °C.
The matching figures for GATATGCCGAAAGGCATC (((..(((....)))))): -7.19 kcal/mol and 38.5 °C.
With GATATGGAAACATATC ((((((....)))))), the folding enthalpy in series [1] was -29.7 kcal/mol. The Tm in series [2] turned out to be 46.1 °C.
For the sequence GATATGGGAAACCACATC (((.(((....))).))), the folding enthalpy in series [1] was -15 kcal/mol. In addition, in series [2], the Tm is 28.4 °C.
The matching figures for GATATGGGAAACCATACC (.(((((....))))).): -15 kcal/mol and 29.5 °C.
Regarding GATATGGGAAACCGTATC ((((.((....)).)))), the folding enthalpy in series [1] was -32 kcal/mol. In addition, the Tm in series [2] was 43 °C.
On to GATATTGAAAAATATC ((((((....)))))), for which the folding enthalpy in series [1] was -22.6 kcal/mol. Further, in series [2], the Tm was determined as 37 °C.
The matching figures for GATATTGCGAAAGCAATC (((..(((....)))))): -8.38 kcal/mol and 35.4 °C.
For GATATTGGAAACAATATC (((((((....))))))), in that order: -45.2 kcal/mol and 48.8 °C.
The matching figures for GATCAAAAACTTGATC ((((((....)))))): -26.5 kcal/mol and 34.9 °C.
On to GATCAAAACTTTGATC ((((((....)))))), for which, in series [1], the folding enthalpy is -35.9 kcal/mol. In series [2], the Tm amounted to 46.6 °C.
For GATCAAAAGCTTGATC ((((((....)))))), in that order: -25.6 kcal/mol and 38 °C.
As to GATCAAAATCTTGATC ((((((....)))))), in series [1], the folding enthalpy was -27.8 kcal/mol. Moreover, the Tm in series [2] stood at 39.9 °C.
As for GATCAAACAGTTGATC ((((((....)))))), in series [1], the folding enthalpy is -25.8 kcal/mol. Moreover, in series [2], the Tm came out at 38.5 °C.
The matching figures for GATCAAACCCTTGATC ((((((....)))))): -33.4 kcal/mol and 42.7 °C.
Regarding GATCAAACGTTGATC ((((((...)))))), the folding enthalpy in series [1] is -28.1 kcal/mol. Also, the Tm in series [2] worked out at 39.5 °C.
For GATCAAAGCTTGATC ((((((...)))))), the folding enthalpy in series [1] is -28.1 kcal/mol. Further, in series [2], the Tm turned out to be 40.1 °C.
For GATCAAATCATTGATC ((((((....)))))), in that order: -32.8 kcal/mol and 41.8 °C.
For GATCAAATGTTTGATC ((((((....)))))), in that order: -34.6 kcal/mol and 45.1 °C.
For GATCAAATTCTTGATC ((((((....)))))), in that order: -32.6 kcal/mol and 41.4 °C.
In the case of GATCAAATTTTGATC ((((((...)))))), the folding enthalpy in series [1] was -31.4 kcal/mol. In addition, the Tm in series [2] amounted to 43 °C.
Take GATCAACACATTGATC ((((((....)))))): the folding enthalpy in series [1] is -36.9 kcal/mol. Besides, in series [2], the Tm turned out to be 44.9 °C.
As to GATCAACACGTTGATC ((((((....)))))), in series [1], the folding enthalpy is -40.2 kcal/mol. The Tm in series [2] stood at 53.6 °C.
As to GATCAACACTTGATC ((((((...)))))), the folding enthalpy in series [1] was -31.6 kcal/mol. For the same sequence, in series [2], the Tm stood at 40.5 °C.
GATCAACAGCTTGATC ((((((....)))))): the folding enthalpy in series [1] is -29.1 kcal/mol. The Tm in series [2] stood at 39.5 °C.
Take GATCAACATCTTGATC ((((((....)))))): the folding enthalpy in series [1] was -28.1 kcal/mol. Besides, the Tm in series [2] was 41.5 °C.
For GATCAACATGTTGATC ((((((....)))))), in that order: -56.2 kcal/mol and 54.7 °C.
For the sequence GATCAACATTTTGATC ((((((....)))))), in series [1], the folding enthalpy was -31.1 kcal/mol. For the same sequence, the Tm in series [2] turned out to be 42.6 °C.
Take GATCAACCCCTTGATC ((((((....)))))): the folding enthalpy in series [1] was -35.2 kcal/mol. Also, in series [2], the Tm worked out at 45.5 °C.
GATCAACCTTTTGATC ((((((....)))))): in series [1], the folding enthalpy is -29.7 kcal/mol. Also, in series [2], the Tm was determined as 41.8 °C.
In the case of GATCAACGGTTTGATC ((((((....)))))), in series [1], the folding enthalpy is -30.1 kcal/mol. In series [2], the Tm amounted to 40.9 °C.
The matching figures for GATCAACGTCTTGATC ((((((....)))))): -30.9 kcal/mol and 42.6 °C.
As to GATCAACTAATTGATC ((((((....)))))), in series [1], the folding enthalpy is -28.4 kcal/mol. The Tm in series [2] was 40.8 °C.
In the case of GATCAACTATTTGATC ((((((....)))))), in series [1], the folding enthalpy was -31.5 kcal/mol. Further, the Tm in series [2] is 42.4 °C.
